The source made the active and inactive calls.
Legend:
[1] = target: T1, Poly [ADP-ribose] polymerase 1 (Homo sapiens, UniProt P09874); test: Inhibition of PARP-1 in human SKOV3 cells assessed as inhibition of H2O2-induced poly-ADP ribose formation preincubated for 4 hrs followed by H2O2 addition and incubated overnight by Alexa Fluor 488 staining based confocal microscopic analysis; assay type: cell-based; conditions: SK-OV-3, in the assay text read “incubated for 5 mins” for “incubated overnight”
T1 sequence (P09874 whole entry): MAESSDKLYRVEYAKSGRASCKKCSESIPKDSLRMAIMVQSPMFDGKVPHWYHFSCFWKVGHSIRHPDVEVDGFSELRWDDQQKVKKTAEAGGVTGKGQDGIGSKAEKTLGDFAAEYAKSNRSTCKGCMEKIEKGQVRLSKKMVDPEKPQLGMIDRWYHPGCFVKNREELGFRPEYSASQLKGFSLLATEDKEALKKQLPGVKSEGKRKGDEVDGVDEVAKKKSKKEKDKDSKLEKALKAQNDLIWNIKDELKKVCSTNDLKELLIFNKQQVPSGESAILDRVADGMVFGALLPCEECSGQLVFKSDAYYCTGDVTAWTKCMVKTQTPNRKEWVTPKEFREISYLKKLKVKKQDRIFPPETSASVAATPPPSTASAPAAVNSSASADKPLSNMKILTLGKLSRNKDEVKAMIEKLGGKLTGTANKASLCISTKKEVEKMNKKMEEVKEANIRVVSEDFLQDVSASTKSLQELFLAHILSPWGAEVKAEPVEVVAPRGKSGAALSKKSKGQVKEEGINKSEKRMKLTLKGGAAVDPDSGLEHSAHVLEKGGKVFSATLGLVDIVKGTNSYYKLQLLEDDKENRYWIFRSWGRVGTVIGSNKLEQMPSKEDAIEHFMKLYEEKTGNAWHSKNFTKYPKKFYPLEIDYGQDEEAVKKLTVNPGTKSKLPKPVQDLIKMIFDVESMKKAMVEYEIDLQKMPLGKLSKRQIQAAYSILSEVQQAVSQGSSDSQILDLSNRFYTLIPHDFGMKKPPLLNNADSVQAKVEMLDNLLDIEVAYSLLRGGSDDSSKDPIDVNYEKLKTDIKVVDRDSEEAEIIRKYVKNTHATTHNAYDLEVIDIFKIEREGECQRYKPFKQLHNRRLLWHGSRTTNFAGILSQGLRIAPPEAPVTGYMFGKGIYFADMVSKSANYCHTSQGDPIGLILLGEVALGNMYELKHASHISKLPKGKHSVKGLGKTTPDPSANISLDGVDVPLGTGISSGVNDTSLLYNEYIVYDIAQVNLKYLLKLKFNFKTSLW
How it was run: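 SK-OV-3 cells were seeded in 96-well plates and grown for 24 h, exposed to compound for 4 h, then to 10 mM H2O2 for 5 min. Cells were fixed and incubated with anti-PAR primary antibody overnight at 4 °C, then with Alexa Fluor 488 secondary antibody. Nuclei were stained with 1 % DAPI and imaged by confocal microscopy.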

[2] = target: T1, Poly [ADP-ribose] polymerase 1; test: Inhibition of PARP-1 in human SKOV3 cells assessed as decrease in MCM7 protein expression level at 2.5 to 10 uM incubated for 48 hrs by western blot analysis; assay type: cell-based; conditions: SK-OV-3, dose 2.5-10 µM
How it was run: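 SK-OV-3 cells were grown in McCOY's 5A, seeded in 6-well plates and treated for 48 h. Lysate proteins were separated by 8-15 % SDS-PAGE and transferred to PVDF membranes. Membranes were blocked in 5 % nonfat milk, probed with primary antibody overnight at 4 °C and with HRP secondary antibody for 1 h at room temperature, then detected by enhanced chemiluminescence. Images are representative of 3 independent experiments.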

SK-OV-3 = test: Induction of apoptosis in human SKOV3 cells assessed as increase in caspase-3 expression at 2.5 to 10 uM incubated for 48 hrs by western blot analysis; assay type: functional, cell-based; conditions: dose 2.5-10 µM

COc1cc(/C=N/NC(N)=S)c(Br)c(Br)c1OC
active: inhibition [1] | inhibition [2] | Activity (SK-OV-3)
